Source: ChEMBL document CHEMBL1140905

Columns and labels:
[1] = tested on: BL21-DE3; experiment: Selectivity ratio of IC50 for human squalene synthase to IC50 for Staphylococcus aureus dehydrosqualene synthase expressed in Escherichia coli BL21 (DE3) cells
[2] = tested on: BL21-DE3; experiment: Selectivity ratio of IC50 for human squalene synthase to IC50 for Staphylococcus aureus dehydrosqualene synthase expressed in Escherichia coli BL21 (DE3) cells assessed as relative selectivity relative to potassium 4-(3-phenoxyphenyl)-1-phosphonatobutane-1-sulfonate
[3] = biological target: T1, 4,4'-diapophytoene synthase (Staphylococcus aureus, UniProt A9JQL9); experiment: Inhibition of Staphylococcus aureus dehydrosqualene synthase expressed in Escherichia coli BL21 (DE3) cells by continuous spectrophotometric assay
T1 sequence (A9JQL9 whole entry): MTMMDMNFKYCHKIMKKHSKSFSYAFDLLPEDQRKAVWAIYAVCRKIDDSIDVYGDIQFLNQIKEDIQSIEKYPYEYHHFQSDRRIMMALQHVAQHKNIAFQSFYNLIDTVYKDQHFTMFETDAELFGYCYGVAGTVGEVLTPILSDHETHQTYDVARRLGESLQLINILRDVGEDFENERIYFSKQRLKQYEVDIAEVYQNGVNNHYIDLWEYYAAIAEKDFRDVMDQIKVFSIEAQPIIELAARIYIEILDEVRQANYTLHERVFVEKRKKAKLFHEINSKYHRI
Outline: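 His-tagged S. aureus CrtM, Ni-NTA purified after IPTG induction (1 mM, 4 h). Compounds preincubated with 2 μg CrtM for 30 min at 20 °C. Phosphate release followed by continuous spectrophotometric coupled assay. IC50 from dose-response fit; Ki derived from IC50 and reported Km.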

[4] = tested on: Staphylococcus aureus; experiment: Inhibition of staphyloxanthin biosynthesis in Staphylococcus aureus Pig1 isolate after 72 hrs; type: functional, organism-based; settings: PIG1, 72 h
Outline: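 Wild-type clinical isolate Pig1 grown in THB (1 mL) with serially diluted compounds, 37 °C, 72 h, in duplicate. Cells centrifuged and washed twice with PBS. Pigment extracted with methanol, OD read at 450 nm. IC50 from dose-response fit of OD data.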

[5] = biological target: T2, Squalene synthase (Homo sapiens, UniProt P37268); experiment: Inhibition of human recombinant squalene synthase expressed in Escherichia coli BL21 (DE3) cells assessed as formation of 1,10-dioic acid metabolite by liquid scintillation
T2 sequence (P37268 whole entry): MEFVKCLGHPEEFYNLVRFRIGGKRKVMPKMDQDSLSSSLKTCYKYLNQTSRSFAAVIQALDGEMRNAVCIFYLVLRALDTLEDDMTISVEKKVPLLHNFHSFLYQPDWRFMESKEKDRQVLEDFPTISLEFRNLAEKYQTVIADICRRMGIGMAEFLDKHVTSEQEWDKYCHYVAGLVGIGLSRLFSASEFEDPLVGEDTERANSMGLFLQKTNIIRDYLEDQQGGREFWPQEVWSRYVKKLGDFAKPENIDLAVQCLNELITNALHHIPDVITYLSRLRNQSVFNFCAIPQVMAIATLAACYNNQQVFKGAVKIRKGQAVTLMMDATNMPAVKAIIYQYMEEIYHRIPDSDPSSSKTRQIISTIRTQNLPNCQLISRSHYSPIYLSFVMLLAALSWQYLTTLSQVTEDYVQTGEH

| Compound | IC50 [4] [nM] | IC50 [3] [nM] | further results |
| --- | --- | --- | --- |
| O=P(O)(O)C(CCCc1ccc(-c2ccc(C(F)(F)F)cc2)cc1)P(=O)(O)O | 1100 | – | Ratio IC50 [1]: 0.014; Ratio IC50 [2]: 4.8; Ki [3]: 0.5 nM |
| O=P(O)(O)C(CCCc1cccc(Oc2ccc(Cc3ccccc3)cc2)c1)S(=O)(=O)O (stereo not given) | 49 | – | – |
| O=P(O)(O)C(CCCc1ccc(-c2ccccc2)cc1)P(=O)(O)O | 2200 | – | Ki [3]: 1 nM |
| O=P(O)(O)C(CCCc1cc(Oc2ccc(F)cc2)ccc1F)S(=O)(=O)O (stereo not given) | 59 | 2100 | – |
| O=P(O)(O)[C@@H](CCCc1cccc(Oc2ccccc2)c1)S(=O)(=O)O | 310 | 47900 | – |
| O=P(O)(O)C(CCCc1cccc(Oc2ccc(Cl)c(Cl)c2)c1)S(=O)(=O)O (stereo not given) | 11 | 2200 | – |
| O=P(O)(O)C(CCCc1ccc(Oc2ccccc2)cc1)S(=O)(=O)O (stereo not given) | 190 | – | – |
| O=P(O)(O)C(CCCc1cccc(Oc2ccc(-c3ccco3)cc2)c1)S(=O)(=O)O (stereo not given) | 1100 | 26300 | – |
| O=P(O)(O)C(Cc1cccc(Oc2ccccc2)c1)S(=O)(=O)O (stereo not given) | 33900 | – | Ratio IC50 [1]: 0.0022; Ratio IC50 [2]: 0.8 |
| CCCCc1ccc(-c2ccc(CCCC(P(=O)(O)O)S(=O)(=O)O)cc2)cc1 (stereo not given) | 160 | – | – |
| O=P(O)(O)C(CCCc1cccc(Oc2ccc(F)c(F)c2)c1)S(=O)(=O)O (stereo not given) | 110 | 1700 | – |
| CCCOc1cccc(-c2ccc(CCCC(P(=O)(O)O)S(=O)(=O)O)cc2)c1 (stereo not given) | 490 | – | – |
| CCCc1ccc(Oc2cccc(CCCC(P(=O)(O)O)S(=O)(=O)O)c2)cc1 (stereo not given) | 93 | – | Ki [3]: 5 nM |
| CCn1c2ccccc2c2cc(CCCC(P(=O)(O)O)S(=O)(=O)O)ccc21 (stereo not given) | 263000 | – | – |
| O=P(O)(O)C(CCCc1cccc(Oc2ccccc2)c1)S(=O)(=O)O (racemic) | 110 | – | – |
| O=P(O)(O)[C@H](CCCc1cccc(Oc2ccccc2)c1)S(=O)(=O)O | 50 | – | – |
| CP(=O)(O)C(CCCc1ccc(-c2ccccc2)cc1)P(=O)(O)O (stereo not given) | 1400 | 5400 | Ratio IC50 [1]: 0.014; Ratio IC50 [2]: 4.7; IC50 [5]: 72 nM |
| CC(C)(C)c1ccc(Oc2cccc(CCCC(P(=O)(O)O)S(=O)(=O)O)c2)cc1 (stereo not given) | 21 | – | – |
| COc1ccc(Oc2ccc(F)cc2)cc1CCCC(P(=O)(O)O)S(=O)(=O)O (stereo not given) | 13800 | – | – |

| Compound | IC50 [4] [nM] | IC50 [3] [nM] | further results |
| --- | --- | --- | --- |
| O=P(O)(O)C(CCCc1cccc(Oc2ccc(C(F)(F)F)cc2)c1)S(=O)(=O)O (stereo not given) | 40 | – | – |
| O=P(O)(O)C(CCCc1cccc(Cc2ccccc2)c1)S(=O)(=O)O (stereo not given) | 170 | – | – |
| O=P(O)(O)C(CCCc1cccc(Oc2ccc(Cl)cc2)c1)S(=O)(=O)O (stereo not given) | 39 | 2500 | – |
| O=P(O)(O)C(CCCc1cccc(Oc2ccc(Oc3ccccc3)cc2)c1)S(=O)(=O)O (stereo not given) | 100 | – | – |
| Cc1ccc(-c2ccc(CCCC(P(=O)(O)O)S(=O)(=O)O)cc2)cc1 (stereo not given) | 180 | – | – |
| O=P(O)(O)C(CCCc1cccc(Oc2ccccc2F)c1)S(=O)(=O)O (stereo not given) | 510 | 6900 | – |
| O=P(O)(O)C(CCCc1cccc(Oc2ccc(O)cc2)c1)S(=O)(=O)O (stereo not given) | 6800 | – | – |
| O=P(O)(O)C(CCCc1cccc(Oc2ccc3occc3c2)c1)S(=O)(=O)O (stereo not given) | 15 | 2100 | – |
| O=P(O)(O)C(CCc1cccc(Oc2ccccc2)c1)S(=O)(=O)O (stereo not given) | 20400 | – | Ratio IC50 [1]: 0.0011; Ratio IC50 [2]: 0.4 |
| O=P(O)(O)C(CCCc1cccc(Oc2ccc(F)cc2)c1)S(=O)(=O)O (stereo not given) | 52 | – | Ki [3]: 5 nM |
| O=P(O)(O)C(CCCc1ccc(-c2ccc(F)cc2F)cc1)S(=O)(=O)O (stereo not given) | 180 | – | – |
| O=P(O)(O)C(CCCc1ccc(-c2ccccc2)cc1)S(=O)(=O)O (stereo not given) | 350 | – | – |
| O=P(O)(O)C(CCCc1cccc(Oc2ccccc2Cc2ccccc2)c1)S(=O)(=O)O (stereo not given) | 19 | – | – |
| O=P(O)(O)C(CCCc1cccc(Oc2cccc(C(F)(F)F)c2)c1)S(=O)(=O)O (stereo not given) | 74 | 9800 | – |
| O=P(O)(O)C(CCCc1cccc(Oc2cccc(F)c2)c1)S(=O)(=O)O (stereo not given) | 220 | 2200 | – |
| O=P(O)(O)C(CCCc1cccc(Nc2ccccc2)c1)S(=O)(=O)O (stereo not given) | 500 | – | – |
| O=P(O)(O)C(CCCc1cccc(Oc2cc(F)cc(F)c2)c1)S(=O)(=O)O (stereo not given) | 15 | 4600 | – |
| O=P(O)(O)C(CCCc1cccc(Oc2cc(Cl)cc(Cl)c2)c1)S(=O)(=O)O (stereo not given) | 51 | 6300 | – |
| O=P(O)(O)C(CCCc1cccc(Oc2ccccc2C(F)(F)F)c1)S(=O)(=O)O (stereo not given) | 460 | 53700 | – |
